In ChEMBL document CHEMBL4011650, “3-Hydroxy-1H-quinazoline-2,4-dione as a New Scaffold To Develop Potent and Selective Inhibitors of the Tumor-Associated Carbonic Anhydrases IX and XII” (J Med Chem, 2017):
Active and inactive are the calls of the source. The calls are words filed in the database; no cut-off is given here.

System: not listed separately
Test: Antiproliferative activity against human HT-29 cells assessed as cell viability at 100 uM after 72 hrs under normoxic conditions by MTT assay relative to control
Type: cell-based
Details: read-out: Activity
Outline: (§1)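 HT-29 cells in high-glucose DMEM with 20% FBS were seeded at 1·10^4/well and treated 24 h later. Incubation was under normoxia (20% O2, air with 5% CO2) at 37 °C for 16, 48 or 72 h. Viability was read by MTT reduction (1 mg/ml, 30 min), with formazan in DMSO read at 550 nm, relative to untreated control set at 100%. Quadruplicates on at least three cell batches.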

SMILES | viability at 72 h, 100 µM
CC(=O)Nc1nnc(S(N)(=O)=O)s1 [ACETAZOLAMIDE] | 95.8%
O=c1[nH]c2cc(C(F)(F)F)c([N+](=O)[O-])cc2c(=O)n1O | 45.3%
O=c1[nH]c2ccc([N+](=O)[O-])cc2c(=O)n1O | 94.1%
O=C(NCc1ccccc1)Nc1ccc2[nH]c(=O)n(O)c(=O)c2c1 | 51.7%

System: not listed separately
Test: Antiproliferative activity against human HT-29 cells assessed as cell viability at 100 uM after 48 hrs under normoxic conditions by MTT assay relative to control
Type: cell-based
Details: read-out: Activity
Outline: as §1

SMILES | viability at 48 h, 100 µM
CC(=O)Nc1nnc(S(N)(=O)=O)s1 [ACETAZOLAMIDE] | 101%
O=c1[nH]c2cc(C(F)(F)F)c([N+](=O)[O-])cc2c(=O)n1O | 57.7%
O=c1[nH]c2ccc([N+](=O)[O-])cc2c(=O)n1O | 95.5%
O=C(NCc1ccccc1)Nc1ccc2[nH]c(=O)n(O)c(=O)c2c1 | 56.9%

System: HT-29
Test: Antiproliferative activity against human HT-29 cells assessed as reduction in cell viability at 30 to 300 uM after 16 hrs under normoxic conditions by MTT assay relative to control
Type: cell-based
Details: ht-29, 16 h
Outline: as §1

SMILES | Activity
O=C(NCc1ccccc1)Nc1ccc2[nH]c(=O)n(O)c(=O)c2c1 | Toxic

System: HT-29
Test: Antiproliferative activity against human HT-29 cells assessed as cell viability at 30 uM after 48 hrs under hypoxic conditions by MTT assay relative to control
Type: functional
Details: HT-29, 48 h, read-out: Activity
Outline: (§2)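 HT-29 cells were grown in high-glucose DMEM with 20% FBS, seeded at 1·10^4/well and dosed 24 h later. Incubation was in a hypoxic chamber (0.1% O2, 5% CO2, balance N2) for 16, 48 or 72 h. Cells were washed, given MTT 1 mg/ml for 30 min at 37 °C, and formazan was dissolved in DMSO and read at 550 nm. Viability is % of untreated control, mean ± S.E.M.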

SMILES | viability at 30 µM
CC(=O)Nc1nnc(S(N)(=O)=O)s1 [ACETAZOLAMIDE] | 108%
O=c1[nH]c2cc(C(F)(F)F)c([N+](=O)[O-])cc2c(=O)n1O | 45.2%
O=c1[nH]c2ccc([N+](=O)[O-])cc2c(=O)n1O | 98.8%
O=C(NCc1ccccc1)Nc1ccc2[nH]c(=O)n(O)c(=O)c2c1 | 50.6%

System: not listed separately
Test: Antiproliferative activity against human HT-29 cells assessed as cell viability at 300 uM after 48 hrs under normoxic conditions by MTT assay relative to control
Type: cell-based
Details: read-out: Activity
Outline: as §1

SMILES | viability at 48 h, 300 µM
CC(=O)Nc1nnc(S(N)(=O)=O)s1 [ACETAZOLAMIDE] | 101%
O=c1[nH]c2cc(C(F)(F)F)c([N+](=O)[O-])cc2c(=O)n1O | 45.1%
O=c1[nH]c2ccc([N+](=O)[O-])cc2c(=O)n1O | 95.1%
O=C(NCc1ccccc1)Nc1ccc2[nH]c(=O)n(O)c(=O)c2c1 | 85.6%

System: HT-29
Test: Antiproliferative activity against human HT-29 cells assessed as cell viability at 300 uM after 72 hrs under hypoxic conditions by MTT assay relative to control
Type: functional
Details: HT-29, 72 h, read-out: Activity
Outline: as §2

SMILES | viability at 300 µM
CC(=O)Nc1nnc(S(N)(=O)=O)s1 [ACETAZOLAMIDE] | 84.1%
O=c1[nH]c2cc(C(F)(F)F)c([N+](=O)[O-])cc2c(=O)n1O | 40.3%
O=c1[nH]c2ccc([N+](=O)[O-])cc2c(=O)n1O | 87.3%
O=C(NCc1ccccc1)Nc1ccc2[nH]c(=O)n(O)c(=O)c2c1 | 59.9%

System: HT-29
Test: Antiproliferative activity against human HT-29 cells assessed as cell viability at 100 uM after 72 hrs under hypoxic conditions by MTT assay relative to control
Type: functional
Details: HT-29, 72 h, read-out: Activity
Outline: as §2

SMILES | viability at 100 µM
CC(=O)Nc1nnc(S(N)(=O)=O)s1 [ACETAZOLAMIDE] | 111%
O=c1[nH]c2cc(C(F)(F)F)c([N+](=O)[O-])cc2c(=O)n1O | 38.2%
O=c1[nH]c2ccc([N+](=O)[O-])cc2c(=O)n1O | 93.7%
O=C(NCc1ccccc1)Nc1ccc2[nH]c(=O)n(O)c(=O)c2c1 | 40.2%

Molecular target: Carbonic anhydrase 1 (Homo sapiens, UniProt P00915)
Sequence (P00915 whole entry): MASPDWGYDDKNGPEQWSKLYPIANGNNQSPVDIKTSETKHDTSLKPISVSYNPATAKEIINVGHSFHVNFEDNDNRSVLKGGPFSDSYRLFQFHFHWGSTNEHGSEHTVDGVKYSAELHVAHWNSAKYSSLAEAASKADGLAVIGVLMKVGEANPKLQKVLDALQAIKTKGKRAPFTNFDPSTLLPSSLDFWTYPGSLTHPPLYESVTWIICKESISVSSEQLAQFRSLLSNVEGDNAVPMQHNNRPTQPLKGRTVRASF
Test: Inhibition of recombinant human carbonic anhydrase 1 preincubated for 15 mins prior to testing by phenol red based stopped-flow CO2 hydration assay
Details: not given

SMILES | Ki
O=c1[nH]c2cc(C(F)(F)F)c([N+](=O)[O-])cc2c(=O)n1O | > 10 µM
O=c1[nH]c2ccc([N+](=O)[O-])cc2c(=O)n1O | > 10 µM
O=C(NCc1ccccc1)Nc1ccc2[nH]c(=O)n(O)c(=O)c2c1 | > 10 µM

Molecular target: Carbonic anhydrase 9 (Homo sapiens, UniProt Q16790)
Details: not given

SMILES | Ki
O=c1[nH]c2cc(C(F)(F)F)c([N+](=O)[O-])cc2c(=O)n1O | 0.0097 µM
O=c1[nH]c2ccc([N+](=O)[O-])cc2c(=O)n1O | 0.0046 µM
O=C(NCc1ccccc1)Nc1ccc2[nH]c(=O)n(O)c(=O)c2c1 | 0.0267 µM

System: HT-29
Test: Antiproliferative activity against human HT-29 cells assessed as cell viability at 300 uM after 48 hrs under hypoxic conditions by MTT assay relative to control
Type: functional
Details: HT-29, 48 h, read-out: Activity
Outline: as §2

SMILES | viability at 300 µM
CC(=O)Nc1nnc(S(N)(=O)=O)s1 [ACETAZOLAMIDE] | 85.7%
O=c1[nH]c2cc(C(F)(F)F)c([N+](=O)[O-])cc2c(=O)n1O | 50.2%
O=c1[nH]c2ccc([N+](=O)[O-])cc2c(=O)n1O | 96.7%
O=C(NCc1ccccc1)Nc1ccc2[nH]c(=O)n(O)c(=O)c2c1 | 78.2%

System: HT-29
Test: Antiproliferative activity against human HT-29 cells assessed as cell viability at 100 uM after 48 hrs under hypoxic conditions by MTT assay relative to control
Type: functional
Details: HT-29, 48 h, read-out: Activity
Outline: as §2

SMILES | viability at 100 µM
CC(=O)Nc1nnc(S(N)(=O)=O)s1 [ACETAZOLAMIDE] | 102%
O=c1[nH]c2cc(C(F)(F)F)c([N+](=O)[O-])cc2c(=O)n1O | 46.8%
O=c1[nH]c2ccc([N+](=O)[O-])cc2c(=O)n1O | 99.5%
O=C(NCc1ccccc1)Nc1ccc2[nH]c(=O)n(O)c(=O)c2c1 | 46%

System: HT-29
Test: Antiproliferative activity against human HT-29 cells assessed as reduction in cell viability at 30 to 300 uM after 16 hrs under hypoxic conditions by MTT assay relative to control
Type: functional, cell-based
Details: not given
Outline: as §2

SMILES | Activity
O=C(NCc1ccccc1)Nc1ccc2[nH]c(=O)n(O)c(=O)c2c1 | Active

System: HT-29
Test: Antiproliferative activity against human HT-29 cells assessed as cell viability at 30 uM after 72 hrs under hypoxic conditions by MTT assay relative to control
Type: functional
Details: HT-29, 72 h, read-out: Activity
Outline: as §2

SMILES | viability at 30 µM
CC(=O)Nc1nnc(S(N)(=O)=O)s1 [ACETAZOLAMIDE] | 107%
O=c1[nH]c2cc(C(F)(F)F)c([N+](=O)[O-])cc2c(=O)n1O | 38.6%
O=c1[nH]c2ccc([N+](=O)[O-])cc2c(=O)n1O | 94.7%
O=C(NCc1ccccc1)Nc1ccc2[nH]c(=O)n(O)c(=O)c2c1 | 33.4%

System: not listed separately
Test: Antiproliferative activity against human HT-29 cells assessed as cell viability at 30 uM after 72 hrs under normoxic conditions by MTT assay relative to control
Type: cell-based
Details: read-out: Activity
Outline: as §1

SMILES | viability at 72 h, 30 µM
CC(=O)Nc1nnc(S(N)(=O)=O)s1 [ACETAZOLAMIDE] | 97.6%
O=c1[nH]c2cc(C(F)(F)F)c([N+](=O)[O-])cc2c(=O)n1O | 41.5%
O=c1[nH]c2ccc([N+](=O)[O-])cc2c(=O)n1O | 95.6%
O=C(NCc1ccccc1)Nc1ccc2[nH]c(=O)n(O)c(=O)c2c1 | 32.4%

System: not listed separately
Test: Antiproliferative activity against human HT-29 cells assessed as cell viability at 300 uM after 72 hrs under normoxic conditions by MTT assay relative to control
Type: cell-based
Details: read-out: Activity
Outline: as §1

SMILES | viability at 72 h, 300 µM
CC(=O)Nc1nnc(S(N)(=O)=O)s1 [ACETAZOLAMIDE] | 93.2%
O=c1[nH]c2cc(C(F)(F)F)c([N+](=O)[O-])cc2c(=O)n1O | 49.7%
O=c1[nH]c2ccc([N+](=O)[O-])cc2c(=O)n1O | 94.3%
O=C(NCc1ccccc1)Nc1ccc2[nH]c(=O)n(O)c(=O)c2c1 | 61.3%

Molecular target: Carbonic anhydrase 2 (Homo sapiens, UniProt P00918)
Test: Inhibition of recombinant human carbonic anhydrase 2 preincubated for 15 mins prior to testing by phenol red based stopped-flow CO2 hydration assay
Details: not given

SMILES | Ki
O=c1[nH]c2cc(C(F)(F)F)c([N+](=O)[O-])cc2c(=O)n1O | > 10 µM
O=c1[nH]c2ccc([N+](=O)[O-])cc2c(=O)n1O | > 10 µM
O=C(NCc1ccccc1)Nc1ccc2[nH]c(=O)n(O)c(=O)c2c1 | > 10 µM

System: not listed separately
Test: Antiproliferative activity against human HT-29 cells assessed as cell viability at 30 uM after 48 hrs under normoxic conditions by MTT assay relative to control
Type: cell-based
Details: read-out: Activity
Outline: as §1

SMILES | viability at 48 h, 30 µM
CC(=O)Nc1nnc(S(N)(=O)=O)s1 [ACETAZOLAMIDE] | 96.8%
O=c1[nH]c2cc(C(F)(F)F)c([N+](=O)[O-])cc2c(=O)n1O | 53.9%
O=c1[nH]c2ccc([N+](=O)[O-])cc2c(=O)n1O | 101%
O=C(NCc1ccccc1)Nc1ccc2[nH]c(=O)n(O)c(=O)c2c1 | 57.4%
